The nature of assay [1]: HUVEC growth inhibition – cell-based, human, primary screen (AID 575;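 active = viability at or below 30% in both replicate assays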;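 note: 100% = median of untreated cell wells with 0.1% DMSO on each plate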). As to conditions: HUVEC proliferation, CellTiter-Glo luminescence, 72 h; at 10 µM; stronger effect = lower value. In short, it runs like this:
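System – primary HUVEC, no more than 12 passages · Medium – Low-serum (2% FBS) EBM, supplemented · Times – 72 h exposure, 37 °C, 5% CO2, 30 min RT equilibration · Measured by – luminescent ATP assay · Read-out – % viability relative to median vehicle-well signal on each plate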

Assay [2] in a line: growth inhibitors of H69AR lung tumor, primary screen, human, duplicate replicates (AID 580;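 active = viability at or under a set limit in both replicates, limit being median viability minus 3 SD, cut at about 48% in these data, passing the limit was not always enough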;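 note: 100% = mean luminescence of untreated wells and 0% = no signal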). As to conditions: H69AR lung tumor cells viability, ATP luminescence, 72 h; at 10 µM; stronger effect = lower value.
A short description of assay [3]: reversal of MRP1-mediated doxorubicin resistance, pilot screen, H69AR cells, doxorubicin co-treatment (AID 601;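 active = viability loss from added drug above about 55%, and viability with drug at most 40%, in both replicates, limit read from the data, passing the limit was not always enough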). As to conditions: CellTiter-Glo, 72 h, at 10 µM; for differential viability (reversal): stronger effect = higher value. A general note: Cellular ATP, detected with luciferase, serves as a proxy for viable cell number.
A short description of assay [4]: 384-well plate pilot, post-Golgi transport modulator project, inhibition of yeast transport mutant growth (AID 636; in the data active = inhibition above about 31%). The conditions noted are these: absorbance 615 nm, about 18 h, stronger effect = higher value.
A short description of assay [5]: growth suppression of yeast trafficking mutant, preliminary HTS, modulators of trafficking downstream of Golgi apparatus project, 1536-format plate, OD 615 nm (AID 637). As to conditions: yeast transport mutant growth, absorbance 615 nm, 18 h; stronger effect = higher value.
Where [6] appears, read: H69AR cells + 2 uM doxorubicin, measured here: viability with 2 uM doxorubicin, stronger effect = lower value.
Setting [7] is: H69AR cells, compound alone cytotoxicity.

Calls of active or inactive are those of the source. Cut-off read from the data, not from the text of the source, unless noted: active = inhibition above about 30%; inactive = the rest.

`Cn1c(=O)c2c(nc(-n3ccnc3)n2C)n(C)c1=O`: the viability is 105% (inactive) in assay [1], 101% (inactive) in assay [2], 92.7% in assay [3] (setting [6]) and 101% in assay [3] (setting [7]). In addition, the differential viability (reversal) in assay [3] (H69AR cells + 2 uM doxorubicin) is 8.81% (inactive). The inhibition was -4.13% (inactive) in assay [4] and 1.59% (inactive) in assay [5].
Regarding `Cc1nc(C)c(C(=O)C2=C(O)C(=O)N(CCN3CCOCC3)C2c2ccco2)s1` (stereo not given), the viability is 109% (inactive) in assay [1], 86.3% (inactive) in assay [2], 89.7% in assay [3] (setting [6]) and 86.3% in assay [3] (setting [7]). Moreover, the differential viability (reversal) in assay [3] (H69AR cells + 2 uM doxorubicin) was -3.34% (inactive). Also, the values for the inhibition in assay [4] and in assay [5] were -4.8% (inactive) and 3.02% (inactive), respectively.
In the case of `CCc1cc(-c2[nH]ncc2-c2ccc3c(c2)OCO3)c(O)cc1O`, the viability is 4.08% (active) in assay [1], 23.3% (active) in assay [2], 37.5% in assay [3] (setting [6]) and 23.3% in assay [3] (setting [7]). Besides, in assay [3] (H69AR cells + 2 uM doxorubicin), the differential viability (reversal) is -14.2% (inactive). Also, the figures for the inhibition in assay [4] and in assay [5] were 4.94% (inactive) and 27.1% (inactive), respectively.
For the molecule `CCOC(=O)C1CCCn2c1nc1sc3c(c1c2=O)CCCC3` (stereo not given), the viability in assay [1] was 86.1% (inactive); in assay [2], 89.1% (inactive); in assay [3] (setting [6]), 98.3%; in assay [3] (setting [7]) it was 89.1%. In assay [3] (H69AR cells + 2 uM doxorubicin), the differential viability (reversal) was -9.13% (inactive). Further, the results for the inhibition in assay [4] and in assay [5] were 0.27% (inactive) and -4.6% (inactive), respectively.
Regarding `Cc1noc(NS(=O)(=O)c2ccc(NC(=O)CCC3CCCC3)cc2)c1C`, the viability is 88.9% (inactive) in assay [1], 94% (inactive) in assay [2], 82.4% in assay [3] (setting [6]) and 94% in assay [3] (setting [7]). Also, the differential viability (reversal) in assay [3] (H69AR cells + 2 uM doxorubicin) is 11.6% (inactive). In addition, the results for the inhibition in assay [4] and in assay [5] were -4.03% (inactive) and -0.16% (inactive), respectively.
On to `Cc1ccc(-c2nnn(CC(=O)N(CC(=O)NCC3CCCO3)c3ccccc3)n2)o1` (stereo not given), for which the viability in assay [1] is 88.7% (inactive); in assay [2] it was 90.9% (inactive); in assay [3] (setting [6]), 88.4%; in assay [3] (setting [7]), 90.9%. Moreover, in assay [3] (H69AR cells + 2 uM doxorubicin), the differential viability (reversal) is 2.55% (inactive). The inhibition in assay [4] was -5.97% (inactive); in assay [5], -1.11% (inactive).
For `CN(CC(=O)N1CCN(c2ccccn2)CC1)S(=O)(=O)c1ccc2ccccc2c1`, the viability in assay [1] was 81.5% (inactive); in assay [2], 89% (inactive); in assay [3] (setting [6]) it was 79.8%; in assay [3] (setting [7]), 89%. Besides, the differential viability (reversal) in assay [3] (H69AR cells + 2 uM doxorubicin) was 9.23% (inactive). For the same molecule, the results for the inhibition in assay [4] and in assay [5] were -2.63% (inactive) and -3.33% (inactive), respectively.
For `CC1CCCC(NC(=O)CN2CCN(Cc3ccc(Cl)cc3)C2=O)C1C` (stereo not given), the viability in assay [1] is 108% (inactive); in assay [2], 103% (inactive); in assay [3] (setting [6]) it was 86.4%; in assay [3] (setting [7]), 103%. Moreover, the differential viability (reversal) in assay [3] (H69AR cells + 2 uM doxorubicin) is 16.2% (inactive). In addition, the figures for the inhibition in assay [4] and in assay [5] were -1.43% (inactive) and 4.92% (inactive), respectively.
On to `Cc1ccc(Cn2ccc(NC(=O)c3noc4c3CCCC4)n2)cc1`, for which the viability in assay [1] is 101% (inactive); in assay [2], 112% (inactive); in assay [3] (setting [6]), 88.6%; in assay [3] (setting [7]), 112%. Also, in assay [3] (H69AR cells + 2 uM doxorubicin), the differential viability (reversal) was 23.6% (inactive). For the same molecule, the figures for the inhibition in assay [4] and in assay [5] were -3.25% (inactive) and 2.86% (inactive), respectively.
For `O=S1(=O)C=C(Sc2nc3ccccc3s2)c2ccccc21`, the viability in assay [1] was 9.16% (active); in assay [2], 1.38% (active); in assay [3] (setting [6]) it was 0.99%; in assay [3] (setting [7]), 1.38%. Besides, the differential viability (reversal) in assay [3] (H69AR cells + 2 uM doxorubicin) was 0.39% (inactive). The inhibition is 37.3% (active) in assay [4] and 55.6% (active) in assay [5].
Consider `CCNc1oc(COc2ccccc2F)nc1C#N`, for which the viability in assay [1] was 89.8% (inactive); in assay [2], 100% (inactive); in assay [3] (setting [6]), 77.4%; in assay [3] (setting [7]), 100%. The differential viability (reversal) in assay [3] (H69AR cells + 2 uM doxorubicin) was 22.9% (inactive). Besides, the inhibition was -2.6% (inactive) in assay [4] and 1.43% (inactive) in assay [5].
On to `Cc1cccc(NCc2ccccc2O)c1`, for which the viability in assay [1] is 76.1% (inactive); in assay [2], 94.6% (inactive); in assay [3] (setting [6]) it was 89.2%; in assay [3] (setting [7]), 94.6%. For the same molecule, the differential viability (reversal) in assay [3] (H69AR cells + 2 uM doxorubicin) was 5.33% (inactive). Besides, the inhibition was -0.13% (inactive) in assay [4] and -5.87% (inactive) in assay [5].
As to `CCS(=O)(=O)N1CCC(C(=O)N2CCOCC2)CC1`, the viability was 92.1% (inactive) in assay [1], 98.5% (inactive) in assay [2], 99.6% in assay [3] (setting [6]) and 98.5% in assay [3] (setting [7]). Further, in assay [3] (H69AR cells + 2 uM doxorubicin), the differential viability (reversal) was -1.11% (inactive). Moreover, the inhibition in assay [4] was -0.52% (inactive); in assay [5], -0.16% (inactive).
`CS(=O)(=O)Nc1ccc(C(=O)NCc2ccc3c(c2)OCO3)cc1`: the viability is 92.2% (inactive) in assay [1], 96.2% (inactive) in assay [2], 95.5% in assay [3] (setting [6]) and 96.2% in assay [3] (setting [7]). Further, in assay [3] (H69AR cells + 2 uM doxorubicin), the differential viability (reversal) is 0.675% (inactive). The inhibition in assay [4] is -8.29% (inactive); in assay [5], -1.9% (inactive).
With `COc1ccc(-c2noc(CCC(=O)Nc3nc4ccccc4s3)n2)cc1`, the viability in assay [1] is 88.2% (inactive); in assay [2], 88.1% (inactive); in assay [3] (setting [6]), 91.1%; in assay [3] (setting [7]), 88.1%. The differential viability (reversal) in assay [3] (H69AR cells + 2 uM doxorubicin) was -3.04% (inactive). Moreover, the inhibition in assay [4] is 2.21% (inactive); in assay [5], 7.46% (inactive).
As to `CCOC(=O)Cc1csc(NC(=O)CSc2nnc(C)n2C)n1`, the viability is 108% (inactive) in assay [1], 95.2% (inactive) in assay [2], 89.4% in assay [3] (setting [6]) and 95.2% in assay [3] (setting [7]). Further, in assay [3] (H69AR cells + 2 uM doxorubicin), the differential viability (reversal) was 5.79% (inactive). The inhibition was 6.27% (inactive) in assay [4] and -5.4% (inactive) in assay [5].
Turning to `Cn1c(=O)[nH]c(=O)c2c1nc(NCCCn1ccnc1)n2Cc1cccc(Br)c1`, the viability in assay [1] was 90.3% (inactive); in assay [2], 81.7% (inactive); in assay [3] (setting [6]), 73.6%; in assay [3] (setting [7]), 81.7%. The differential viability (reversal) in assay [3] (H69AR cells + 2 uM doxorubicin) is 8.09% (inactive). The inhibition in assay [4] was -5.47% (inactive); in assay [5], 0.95% (inactive).
Turning to `O=C(NC1(C(F)(F)F)NC(=O)N(Cc2ccco2)C1=O)c1cccnc1` (stereo not given), the viability in assay [1] was 109% (inactive); in assay [2] it was 97.2% (inactive); in assay [3] (setting [6]) it was 94.8%; in assay [3] (setting [7]), 97.2%. Also, the differential viability (reversal) in assay [3] (H69AR cells + 2 uM doxorubicin) was 2.34% (inactive). Also, the inhibition in assay [4] was -7.89% (inactive); in assay [5], 1.11% (inactive).
`O=C(Nc1nnc(CCN2CCCCC2)s1)C1CCCCC1`: the viability is 93.4% (inactive) in assay [1], 91.9% (inactive) in assay [2], 84.7% in assay [3] (setting [6]) and 91.9% in assay [3] (setting [7]). The differential viability (reversal) in assay [3] (H69AR cells + 2 uM doxorubicin) is 7.11% (inactive). For the same molecule, the values for the inhibition in assay [4] and in assay [5] were -5.73% (inactive) and 4.76% (inactive), respectively.
In the case of `CC(C)c1ccc(-c2nc(N3CCOCC3)[nH]c(=O)c2C#N)cc1`, the viability in assay [1] is 79.3% (inactive); in assay [2] it was 98% (inactive); in assay [3] (setting [6]) it was 96.4%; in assay [3] (setting [7]), 98%. The differential viability (reversal) in assay [3] (H69AR cells + 2 uM doxorubicin) is 1.58% (inactive). For the same molecule, the inhibition in assay [4] was -6.4% (inactive); in assay [5], 3.33% (inactive).

As a reminder, the viability is a read-out of living cells in per cent, often relative to untreated cells. As usually defined, the inhibition is the relative decrease from the control value, in per cent.

Source of the values: PubChem BioAssay.
